# Measured values of several laboratories.
# Protocols differ between the studies behind these lines.
# Target: Macrophage-stimulating protein receptor (MST1R, Homo sapiens, UniProt Q04912)
Structure (SMILES),assay,setting,remaining binding [%]
O=C(c1ccc(Nc2ncc(Cl)c(-c3ccc(Cl)s3)n2)cc1)N1CCC(N2CCCC2)CC1,"binding, competition with immobilised ligand",1 µM,43
c1cncc(-c2cccc(Nc3nccc(NC4CCCCC4)n3)c2)c1,"binding, competition with immobilised ligand",10 µM,78
COc1ncc2cc3ccccc3nc2c1C#N,"cell-free assay, competition with immobilised ligand",5 µM,100
O=C(NCCCN1CCOCC1)c1ccc(Nc2nccc(-c3cc4ccccc4s3)n2)cc1,"binding, competition with immobilised ligand",1 µM,100
O=C(Nc1cccnn1)N1CC(C/C=C/c2cncc(Oc3ccc(C(F)(F)F)cn3)n2)C1,"cell-free assay, competition with immobilised ligand",1 µM,100
O=C(Nc1c[nH]nc1C(=O)NC1CCNCC1)c1cc(F)cc(F)c1,"binding, competition with immobilised ligand",1 µM,100
COc1cnc(Nc2cccc(S(N)(=O)=O)c2)nc1N1CCN(c2ccccc2)CC1,"binding, competition with immobilised ligand",1 µM,99
C[C@@]1(Cc2ccc(C#N)cc2)C(=O)N(c2cc(Cl)cc(Cl)c2)c2ncc(C(=O)NC3(c4nc(C5CCC5)no4)CC3)n21,"cell-free assay, competition with immobilised ligand",1 µM,100
N[C@@H]1CCN(c2nccc(-c3cnn4ncccc34)n2)C1,binding,1 µM,100
O=C(c1ccc(Nc2ncc(Cl)c(-c3cc4ccccc4s3)n2)cc1)N1CCC(N2CCCC2)CC1,"binding, competition with immobilised ligand",1 µM,56
CN(C)c1nccc(-c2cnn3ncccc23)n1,binding,1 µM,100
c1ccc(N2CCN(Cc3nc4ccccc4[nH]3)CC2)nc1,"cell-free assay, competition with immobilised ligand",1 µM,100
C[C@H]1CCN(c2nccc(-c3cnn4ncccc34)n2)C1,binding,1 µM,93
CNC(=O)c1ccc(Nc2ncc(C(F)(F)F)c(NCc3nccnc3N(C)S(C)(=O)=O)n2)cc1,"cell-free assay, competition with immobilised ligand",0.1 µM,100
Nc1ncc2c(n1)-c1c([nH]c3ccc(C#CC4CC4)cc13)CCCC2,"binding, competition with immobilised ligand",1 µM,100
CN(C)c1nccc(-c2cnc3ncccn23)n1,binding,1 µM,98
CS(=O)(=O)c1cc(C2(NC(=O)c3cncc4c3cnn4-c3ccc(F)cc3)CC2)ccn1,"cell-free assay, competition with immobilised ligand",1 µM,83
Cc1cnn2ncc(-c3ccnc(N(C)C)n3)c2c1,binding,1 µM,71
O=C(O)[C@H]1[C@H](Cn2nnc3ccccc3c2=O)CC[C@@H]1C(=O)c1ccc(OCCC2CCOCC2)cc1,"cell-free assay, competition with immobilised ligand",1 µM,96
F[C@@H]1CCN(c2nccc(-c3cnn4ncccc34)n2)C1,binding,1 µM,100
C[C@@H](c1ccc(-n2cnc3c(N)ncnc32)cc1)N1CCc2nn(C)c(Cc3ccccc3)c2C1=O,"binding, competition with immobilised ligand",0.1 µM,83
